Experimental data: PubChem BioAssay AID602414 (Southern Research Specialized Biocontainment Screening …, 2012)
Where “and” joins values, the source holds several entries; their conditions need not be identical. Equal entries are not always repeated. Calls of active or inactive are those of the source.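 How the source made its calls: active means viability under 80% at some tested dose in each replicate, a sign of cell toxicity; inconclusive means meets the active limit in only one replicate; inactive means the rest.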

Tested on: not listed separately
Assay: cytotoxicity in bladder 5637 cells, dose response, cytotoxicity control for bacterial capsule biogenesis inhibitor project, cell-based, set 5 (AID 602414)
Details: Bladder 5637 cells viability, CellTiter-Glo, 72 h; at 150 µM (top of the series)
Method in brief: (§1)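 Material – bladder carcinoma 5637 cells · Times – 72 h exposure · Signal – CellTiter-Glo luminescence · Measure – percent viability versus mean cell-only control, CC50 from curve fit · Controls – Hyamine positive control, untreated cell control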

Compound | viability
O=C(Nc1nc2ccc(Br)cc2s1)c1cc(Br)c(Br)s1 | 110% (inactive)

Same assay, conditions: Bladder 5637 cells viability, CellTiter-Glo, 72 h; at 300 µM (top of the series)

Compound | viability
O=C(Nc1ccc2ncsc2c1)c1ccncc1 | 119% (inactive)

Tested on: Bladder 5637 cells viability, CellTiter-Glo, 72 h
Assay: as above
Details: not given
Method in brief: as §1

Compound | CC50
O=C(Nc1ccnc(Cl)c1)c1ccc2ncsc2c1 | 38.8 µM
Cc1ccc(-c2cc(NC(=O)c3cccc(F)c3)c(C(=O)O)s2)cc1 | 43.9 µM
CCOc1ccc2nc(NC(=O)c3ccc(Br)s3)sc2c1 | 91.2 µM
CCCCOc1ccc(-c2cc(NC(=O)c3cc(Br)c(Br)o3)c(C(=O)O)s2)cc1 | 31.7 µM
O=C(O)c1sc(-c2ccc(C(F)(F)F)cc2)cc1NC(=O)c1c(F)cccc1F | 44.8 µM
COc1cccc2sc(NC(=O)c3ccc(Br)s3)nc12 | 24.4 µM
CCOc1ccc(-c2cc(NC(=O)c3ccc(Br)s3)c(C(=O)O)s2)cc1 | 49.7 µM
O=C(O)c1sc(-c2ccc(OCCCC(F)(F)F)cc2)cc1NC(=O)c1c(F)cccc1F | 241 µM
O=C(O)c1sc(-c2ccc(OCCC(F)(F)F)cc2)cc1NC(=O)c1c(F)cccc1F | 68.4 µM
O=S(=O)(Nc1nc2ccc(F)cc2s1)c1ccc(Br)s1 | 135 µM
Cc1ccc(-c2cc(NC(=O)c3cc4ccccc4o3)c(C(=O)O)s2)cc1 | 94.6 µM
O=C(Nc1cc(-c2ccc(OCCCC(F)(F)F)cc2)sc1C(=O)O)c1ccc(Br)o1 | 38.7 µM
COc1ccc(-c2cc(NC(=O)c3cc4ccccc4o3)c(C(=O)O)s2)cc1 | 284 µM
CC(C)(C)c1ccc(-c2cc(NC(=O)c3ccc(Br)s3)c(C(=O)O)s2)cc1 | 20.5 µM
O=C(Nc1cc(-c2ccccc2)sc1C(=O)O)c1ccc(Br)o1 | 53.3 µM
CC(C)c1ccc(-c2cc(NC(=O)c3ccc(Br)s3)c(C(=O)O)s2)cc1 | 33.1 µM
O=C(Nc1cc(-c2ccc(C(F)(F)F)cc2)sc1C(=O)O)c1cccc(F)c1 | 35.1 µM
CC(C)(C)c1ccc(-c2cc(NC(=O)c3cccc(F)c3)c(C(=O)O)s2)cc1 | 21.1 µM
O=C(Nc1cc(-c2ccc(C(F)(F)F)cc2)sc1C(=O)O)c1ccc(Br)s1 | 38.5 µM
CCOc1ccc(-c2cc(NC(=O)c3cccc(F)c3)c(C(=O)O)s2)cc1 | 55.6 µM
CC(C)c1ccc(-c2cc(NC(=O)c3cc4ccccc4o3)c(C(=O)O)s2)cc1 | 47.2 µM
O=C(O)c1sc(-c2ccc(OCC(F)(F)F)cc2)cc1NC(=O)c1c(F)cc(F)cc1F | 161 µM
O=S(=O)(Nc1nc2ccc(OC(F)(F)F)cc2s1)c1ccc(Br)s1 | 65.9 µM
O=C(O)c1sc(-c2ccc(OCCC(F)(F)F)cc2)cc1NC(=O)c1c(F)cc(F)cc1F | 63.6 µM
O=C(Nc1cc(-c2ccc(OC(F)(F)F)cc2)sc1C(=O)O)c1cccc(F)c1 | 52.1 µM
CCCOc1ccc(-c2cc(NC(=O)c3c(F)cc(F)cc3F)c(C(=O)O)s2)cc1 | 85.6 µM

Compound | CC50
COc1cccc2sc(NCc3ccc(Br)s3)nc12 | 165 µM
O=C(Nc1cc(-c2ccc(C(F)(F)F)cc2)sc1C(=O)O)c1cc2ccccc2o1 | 72.1 µM
O=C(Nc1cc(-c2ccccc2)sc1C(=O)O)c1cccs1 | 34.7 µM
Cc1ccc(-c2cc(NC(=O)c3ccc(Br)o3)c(C(=O)O)s2)cc1 | 50.7 µM
[N-]=[N+]=NCCOc1ccc(-c2cc(NC(=O)c3c(F)cccc3F)c(C(=O)O)s2)cc1 | 273 µM
O=C(Nc1ccnc(F)c1)c1ccc2ncsc2c1 | 119 µM
COc1ccc2nc(NC(=O)c3ccco3)sc2c1 | 66.7 µM
O=C(NCc1cc([N+](=O)[O-])ccc1O)c1cccnc1Sc1ccccc1Cl | 51.9 µM
CCOc1ccc(-c2cc(NC(=O)c3ccc(Br)o3)c(C(=O)O)s2)cc1 | 58.4 µM
CCCCOc1ccc(-c2cc(NC(=O)c3ccc(Br)o3)c(C(=O)O)s2)cc1 | 43.4 µM
O=C(O)c1sc(-c2ccc(C(F)(F)F)cc2)cc1NS(=O)(=O)c1ccc(Br)s1 | 45.2 µM
O=C(Nc1cc(-c2ccc(C(F)(F)F)cc2)sc1C(=O)O)c1ccc(Br)o1 | 47.5 µM
O=C(Nc1cc(-c2ccc(OCC(F)(F)F)cc2)sc1C(=O)O)c1ccc(Br)o1 | 50 µM
CCCCOc1ccc(-c2cc(NC(=O)c3c(F)cccc3F)c(C(=O)O)s2)cc1 | 42.6 µM
O=C(Nc1cc(-c2ccc(OC(F)(F)F)cc2)sc1C(=O)O)c1cc2ccccc2o1 | 40.6 µM
O=C(Nc1cc(-c2ccccc2)sc1C(=O)O)c1cccc(Cl)c1 | 35 µM
COc1ccc(-c2cc(NC(=O)c3cccc(F)c3)c(C(=O)O)s2)cc1 | 44.8 µM
O=C(O)c1sc(-c2ccc(OCCCC(F)(F)F)cc2)cc1NC(=O)c1c(F)cc(F)cc1F | 54.7 µM
CC(C)c1ccc(-c2cc(NC(=O)c3c(F)cccc3F)c(C(=O)O)s2)cc1 | 32.4 µM
CCOc1ccc(-c2cc(NC(=O)c3ccc(OC)c(OC)c3)c(C(=O)O)s2)cc1 | 61.8 µM
COc1ccc(-c2cc(NC(=O)c3ccc(Br)o3)c(C(=O)O)s2)cc1 | 50.5 µM
O=C(Nc1ccnc(Br)c1)c1ccc2ncsc2c1 | 136 µM
COc1ccc(-c2cc(NC(=O)c3c(F)cccc3F)c(C(=O)O)s2)cc1 | 53.3 µM
CCCc1ccc(-c2cc(NC(=O)c3ccc(Br)o3)c(C(=O)O)s2)cc1 | 46.4 µM
CCCc1ccc(-c2cc(NC(=O)c3cc(Br)c(Br)o3)c(C(=O)O)s2)cc1 | 41 µM
O=C(O)c1sc(-c2ccc(OCC(F)(F)F)cc2)cc1NC(=O)c1c(F)cccc1F | 75.2 µM

Compound | CC50
CCCc1ccc(-c2cc(NC(=O)c3c(F)cccc3F)c(C(=O)O)s2)cc1 | 54.9 µM
O=C(Nc1cc(-c2ccc(OCCCC(F)(F)F)cc2)sc1C(=O)O)c1cc(Br)c(Br)o1 | 26.6 µM and 251 µM
O=C(O)c1sc(-c2ccc(OC(F)(F)F)cc2)cc1NC(=O)c1c(F)cccc1F | 51 µM
CCOc1ccc(-c2cc(NC(=O)c3c(F)cccc3C(F)(F)F)c(C(=O)O)s2)cc1 | 62 µM
O=C(Nc1cc(-c2ccc(OC(F)(F)F)cc2)sc1C(=O)O)c1ccc(Br)o1 | 33.6 µM
CC(C)(C)c1ccc(-c2cc(NC(=O)c3cc4ccccc4o3)c(C(=O)O)s2)cc1 | 34.5 µM
O=C(Nc1ccncc1)c1ccc2ncsc2c1 | 178 µM and 244 µM
CCOc1ccc(-c2cc(NC(=O)c3cc4ccccc4o3)c(C(=O)O)s2)cc1 | 193 µM
COc1ccc2nc(NC(=O)c3cccs3)sc2c1 | 29.3 µM
CC(C)c1ccc(-c2cc(NC(=O)c3ccc(Br)o3)c(C(=O)O)s2)cc1 | 50.4 µM
Cc1ccc(-c2cc(NS(=O)(=O)c3ccc(Br)s3)cs2)cc1 | 94 µM
CN(C(=O)c1ccc2ncsc2c1)c1ccccc1 | 267 µM
CCOc1ccc(-c2cc(NC(=O)c3cccc(Cl)c3)c(C(=O)O)s2)cc1 | 43.6 µM
Cc1ccc(-c2cc(NC(=O)c3ccc(Br)s3)c(C(=O)O)s2)cc1 | 66 µM
O=C(Nc1ncccc1O)c1ccc2ncsc2c1 | 159 µM
CCCc1ccc(-c2cc(NC(=O)c3c(F)cc(F)cc3F)c(C(=O)O)s2)cc1 | 69.9 µM
O=C(Nc1ccncc1F)c1ccc2ncsc2c1 | 229 µM
O=C(Nc1cc(-c2ccccc2)sc1C(=O)O)c1ccc2c(c1)OCCO2 | 121 µM
CC(C)(C)c1ccc(-c2cc(NC(=O)c3c(F)cccc3F)c(C(=O)O)s2)cc1 | 35.1 µM
CCOc1ccc(-c2cc(NC(=O)c3c(F)cccc3F)c(C(=O)O)s2)cc1 | 42.1 µM and 51.6 µM
CC(C)c1ccc(-c2cc(NC(=O)c3cccc(F)c3)c(C(=O)O)s2)cc1 | 37.5 µM
O=C(ONc1ccc(N=NC(=O)c2ccccc2O)cc1)c1ccccc1 | 12.8 µM
O=C(Nc1cc(-c2ccc(OCCC(F)(F)F)cc2)sc1C(=O)O)c1ccc(Br)o1 | 41.7 µM
CCOc1ccc(-c2cc(NC(=O)c3c(F)cc(F)cc3F)c(C(=O)O)s2)cc1 | 76.6 µM
CCCCOc1ccc(-c2cc(NC(=O)c3c(F)cc(F)cc3F)c(C(=O)O)s2)cc1 | 56.2 µM
Cc1ccc(-c2cc(NC(=O)c3c(F)cccc3F)c(C(=O)O)s2)cc1 | 57.3 µM
